Assay results from ChEMBL document CHEMBL4732044, “Discovery of a promising agent IQZ23 for the treatment of obesity and related metabolic disorders” (Eur J Med Chem, 2020).
≈ marks a conversion by molar mass, not a printed value. Calls of active or inactive are those of the source. No cut-off for these calls is given here.

What was measured:
[1] = Tmax in Sprague-Dawley rat at 5 mg/kg, po up to 24 hrs by LC-MS/MS analysis; type: ADME, organism-based; settings: in vivo
Summary of the method: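 Male Sprague-Dawley rats (180-220 g, n = 3) were dosed intragastrically at 5 mg/kg in ethanol/saline (5:95); a separate iv arm received 2 mg/kg. Blood was drawn at 0, 30 min, 1, 2, 4, 8, 12 and 24 h and centrifuged to obtain plasma. Drug levels were measured by LC-MS/MS, and pharmacokinetic parameters were calculated from the concentration–time data.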

3T3-L1 [2] = experiment: Activation of AMPK pathway in mouse 3T3-L1 cells assessed as increase in number of mitochondria copy at 1 uM after 24 hrs in presence of compound C by mito-tracker staining based Confocal microscopic method
Summary of the method: (§1)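 3T3-L1 cells grown in DMEM with 10% FBS at 37 °C and 5% CO2. After treatment, cells were stained for 30 min at 37 °C in the dark with 1 µM Mito-Tracker plus Hoechst 33342 (1:1000) and imaged by confocal microscopy (excitation 633 and 405 nm). Mitochondrial copy number was also taken as the mtDNA/nDNA ratio by PCR (cytochrome C versus 18S rRNA).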

[3] = MRT(0 to infinity) in Sprague-Dawley rat at 5 mg/kg, po up to 24 hrs by LC-MS/MS analysis; type: ADME, organism-based; settings: in vivo
Summary of the method: (§2)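 Male SD rats (180–220 g, n = 3) received compound in ethanol/saline (5:95), either intravenously at 2 mg/kg or intragastrically at 5 mg/kg. Plasma was sampled at 0, 0.5, 1, 2, 4, 8, 12 and 24 h. Concentrations were measured by LC-MS/MS, and PK parameters were calculated from the concentration–time data.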

3T3-L1 [4] = experiment: Inhibition of mouse 3T3-L1 cells adipocyte differentiation assessed as reduction in adipogenic cocktail-induced C/EBPbeta mRNA expression after 24 hrs by RT-qPCR analysis; type: functional, cell-based; settings: dose 0.01-1 µM
Summary of the method: (§3)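 Confluent 3T3-L1 preadipocytes received differentiation cocktail (0.5 mM IBMX, 100 ng/mL dexamethasone, 2 µg/mL insulin) with compound (0.01–1 µM; metformin 1 mM) for 24 h. mRNA was measured by SYBR Green RT-qPCR (30 cycles), normalized to β-actin, with the differentiated control set to 1. N = 4 independent experiments.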

[5] = Stability in Sprague-Dawley rat liver microsomes assessed as rate constant […] up to 60 mins in presence of NADPH by LC-MS/MS analysis; type: ADME, Microsome
3T3-L1 [6] = experiment: Activation of AMPK pathway in adipogenic cocktail-induced mouse 3T3-L1 cells assessed as increase in phosphorylation AMPKalpha at Thr172 residue at 0.01 to 1 uM after 24 hrs by Western blot analysis; type: cell-based; settings: filed as activator, dose 0.01-1 µM
Summary of the method: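 Confluent 3T3-L1 pre-adipocytes exposed to adipogenic cocktail for 24 h with or without compound (0, 0.01, 0.1, 1 µM); DMSO vehicle. Lysates analysed by SDS-PAGE/Western blot for pAMPKα (Thr-172), normalized to actin, Ctrl set as 1. N = 4 independent experiments.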

[7] = AUC(0 to t) in Sprague-Dawley rat at 5 mg/kg, po up to 24 hrs by LC-MS/MS analysis; type: ADME, organism-based; parameters: route oral, dose 5 mg/kg, time <=24; settings: in vivo
Summary of the method: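 Male Sprague-Dawley rats (180-220 g, n = 3) were dosed intragastrically at 5 mg/kg in ethanol/saline (5:95). Plasma was collected at 0, 30 min, 1, 2, 4, 8, 12 and 24 h post-dose and quantified by LC-MS/MS. Pharmacokinetic parameters were derived from the plasma concentration-time profile.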

[8] = Stability in Sprague-Dawley rat liver microsomes assessed as remaining compound […] up to 60 mins in presence of NADPH by LC-MS/MS analysis; type: ADME, Microsome; settings: read-out: Stabilty
[9] = Cmax in Sprague-Dawley rat at 5 mg/kg, po up to 24 hrs by LC-MS/MS analysis; type: ADME, organism-based; parameters: route oral, dose 5 mg/kg, time <=24; settings: in vivo; summary of the method: as §2
3T3-L1 [10] = experiment: Activation of AMPK pathway in mouse 3T3-L1 cells assessed as increase in oxygen consumption at 1 uM after 5 to 10 mins by XF-96 cell analyzer method; type: cell-based; settings: filed as activator, time 5-10 min
Summary of the method: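 3T3-L1 cells seeded in quintuplicate at 5000 cells/well in an XF-96 plate. Equilibrated in assay medium at 37 °C for 30 min. Baseline OCR measured over 3–5 min, then compound injected to final concentration and OCR measured at set time points. Cell number counted at end.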

[11] = biological target: RAC-alpha serine/threonine-protein kinase (Mus musculus) (UniProt P31750); experiment: Activation of AKT in mouse C2C12 cells assessed as AKT phosphorylation at […] 308 residue at 1 uM after 6 hrs by Western blot analysis; type: cell-based
Summary of the method: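 C2C12 myoblasts kept in DMEM with 10% FBS and 1% penicillin/streptomycin at 37 °C under 5% CO2.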

3T3-L1 [12] = experiment: Lipid lowering activity in mouse 3T3-L1 cells assessed as reduction in adipogenic cocktail-induced triglyceride levels at 1 uM incubated for 6 days by GPO-POD assay relative to control; type: functional; parameters: scale not given: the % may be the effect or the level left; settings: time 6 day
Summary of the method: (§4)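 Confluent 3T3-L1 cells were treated from day 0 in cocktail (IBMX, dexamethasone, insulin) for 3 days, then re-dosed in insulin medium for 3 more days. For dose–response, concentrations were 0–10 µM (0.01, 0.1, 0.3, 1, 3, 10). On day 6, cells were lysed in 0.2% Triton X-100 and TG was measured by GPO-POD and normalized to BCA protein as % of control. EC50 was fitted from the dose–response. N = 4.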

[13] = Aqueous solubility in PBS buffer at pH 7.4 after 24 hrs; type: physicochemical
3T3-L1 [14] = experiment: Inhibition of mouse 3T3-L1 cells adipocyte differentiation assessed as reduction in adipogenic cocktail-induced C/EBPalpha mRNA expression after 24 hrs by RT-qPCR analysis; type: functional, cell-based; settings: dose 0.01-1 µM; summary of the method: as §3
3T3-L1 [15] = experiment: Inhibition of mouse 3T3-L1 cells adipocyte differentiation assessed as reduction in adipogenic cocktail-induced PPARgamma mRNA expression after 24 hrs by RT-qPCR analysis; type: functional, cell-based; settings: dose 0.01-1 µM; summary of the method: as §3
[16] = Half life in Sprague-Dawley rat liver microsomes assessed as rate constant […] up to 60 mins in presence of NADPH by LC-MS/MS analysis; type: ADME, Microsome
3T3-L1 [17] = experiment: Inhibition of mouse 3T3-L1 cells adipocyte differentiation assessed as reduction in adipogenic cocktail-induced C/EBPdelta mRNA expression after 24 hrs by RT-qPCR analysis; type: functional, cell-based; settings: dose 0.01-1 µM; summary of the method: as §3
3T3-L1 [18] = experiment: Activation of AMPK pathway in mouse 3T3-L1 cells assessed as increase in number of mitochondria copy at 1 uM after 24 hrs by mito-tracker staining based Confocal microscopic method; settings: filed as activator; summary of the method: as §1
[19] = Intrinsic clearance in Sprague-Dawley rat liver microsomes assessed as rate constant […] up to 60 mins in presence of NADPH by LC-MS/MS analysis; type: ADME, Microsome; settings: read-out: CLH
[20] = Half life in Sprague-Dawley rat at 5 mg/kg, po up to 24 hrs by LC-MS/MS analysis; type: ADME, organism-based; settings: in vivo; summary of the method: as §2
[21] = Effect on total AKT level in mouse C2C12 cells at 1 uM after 6 hrs by Western blot analysis; type: ADME, cell-based; settings: c2c12, 6 h
3T3-L1 [22] = experiment: Lipid lowering activity in mouse 3T3-L1 cells assessed as reduction in adipogenic cocktail-induced triglyceride levels incubated for 6 days by GPO-POD assay; type: functional, cell-based; settings: for EC50: 3T3-L1, 144 h; summary of the method: as §4

RAC-alpha serine/threonine-protein kinase (Mus musculus), sequence (P31750 whole entry): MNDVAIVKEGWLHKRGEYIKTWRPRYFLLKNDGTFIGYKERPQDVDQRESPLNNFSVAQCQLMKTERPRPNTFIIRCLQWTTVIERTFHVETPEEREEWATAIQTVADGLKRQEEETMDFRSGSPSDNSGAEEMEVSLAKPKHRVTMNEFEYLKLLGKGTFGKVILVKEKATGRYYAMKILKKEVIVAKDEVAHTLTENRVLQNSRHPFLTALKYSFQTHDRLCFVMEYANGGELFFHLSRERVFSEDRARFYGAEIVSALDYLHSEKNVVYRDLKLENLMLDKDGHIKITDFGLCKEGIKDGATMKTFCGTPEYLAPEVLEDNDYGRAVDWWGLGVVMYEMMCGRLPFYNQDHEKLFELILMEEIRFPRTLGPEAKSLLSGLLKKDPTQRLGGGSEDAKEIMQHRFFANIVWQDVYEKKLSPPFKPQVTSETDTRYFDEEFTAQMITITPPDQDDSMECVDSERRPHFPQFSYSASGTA

## COc1ccc2[nH]c(-c3nc(NCCCCN4CCCC4)c4ccccc4n3)c(C=O)c2c1
[1]
  Tmax: 4 h
3T3-L1 [2]
  Activity: inactive
[3]
  MRT inf: 7.5 h
3T3-L1 [4]
  inhibition: Dose-dependent effect
[5]
  k el at 1 h: 6.17e-05 s⁻¹
3T3-L1 [6]
  Activity: Active
[7]
  AUC(0-t) at 24 h: 374 ng·h/mL
[8]
  remaining at 1 h: 80.7%
[9]
  Cmax: 37.1 ng/mL
3T3-L1 [10]
  Activity: Active
[11]
  Activity: inactive
3T3-L1 [12]
  Activity: >=50%
[13]
  solubility at 24 h: 73.3 µg/mL (≈ 165 µM)
3T3-L1 [14]
  inhibition: Dose-dependent effect
3T3-L1 [15]
  inhibition: Dose-dependent effect
[16]
  half-life: 3.12 h
3T3-L1 [17]
  inhibition: Dose-dependent effect
3T3-L1 [18]
  Activity: Active
[19]
  microsomal CLint: 3.7 µL/min/mg
[20]
  half-life: 4.2 h
[21]
  Activity: Non-Toxic
3T3-L1 [22]
  EC50: 33 nM
3T3-L1 [22]; dose 1-5 µM, time 6.0 day
  Activity: Dose-dependent effect

## CN(C)CCCNc1nc(-c2[nH]c3ccccc3c2C=O)nc2ccccc12
[1]
  Tmax: 4.7 h
3T3-L1 [2]
  Activity: inactive
[3]
  MRT inf: 9.62 h
3T3-L1 [4]
  inhibition: Dose-dependent effect
[5]
  k el at 1 h: 8.83e-05 s⁻¹
3T3-L1 [6]
  Activity: Active
[7]
  AUC(0-t) at 24 h: 247 ng·h/mL
[8]
  remaining at 1 h: 71%
[9]
  Cmax: 23.8 ng/mL
3T3-L1 [10]
  Activity: Active
[11]
  Activity: inactive
3T3-L1 [12]
  Activity: 79.2%
[13]
  solubility at 24 h: 41.1 µg/mL (≈ 110 µM)
3T3-L1 [14]
  inhibition: Dose-dependent effect
3T3-L1 [15]
  inhibition: Dose-dependent effect
[16]
  half-life: 2.18 h
3T3-L1 [17]
  inhibition: Dose-dependent effect
3T3-L1 [18]
  Activity: Active
[19]
  microsomal CLint: 6.3 µL/min/mg
[20]
  half-life: 5.1 h
[21]
  Activity: Non-Toxic
3T3-L1 [22]
  EC50: 91 nM
